Two compounds from ChEMBL document CHEMBL1139836, “Development of orally bioavailable and CNS penetrant biphenylaminocyclopropane carboxamide bradykinin B1 receptor antagonists” (J Med Chem, 2007) can be followed below.

pKi: −log10 of the molar value. Where “and” joins values, the source holds several entries; their conditions need not be identical. Equal values may be shown once. Calls of active or inactive are those of the source.

Data set [1] concerns the target T1, B1 bradykinin receptor (Homo sapiens, UniProt P46663).
T1 sequence (P46663 whole entry): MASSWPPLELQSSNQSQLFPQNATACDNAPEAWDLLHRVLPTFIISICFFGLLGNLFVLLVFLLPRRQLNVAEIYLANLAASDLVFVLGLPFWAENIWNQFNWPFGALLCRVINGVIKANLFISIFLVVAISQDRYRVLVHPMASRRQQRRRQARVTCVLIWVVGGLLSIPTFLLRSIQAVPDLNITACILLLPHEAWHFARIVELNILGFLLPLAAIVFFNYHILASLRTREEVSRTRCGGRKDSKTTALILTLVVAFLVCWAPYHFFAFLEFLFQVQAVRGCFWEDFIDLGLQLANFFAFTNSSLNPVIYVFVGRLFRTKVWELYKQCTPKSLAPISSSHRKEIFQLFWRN
Briefly: Plasma concentration in hB1 knock-in-mouse at 60 mg/kg, po after 1 hr. Also noted: dose 60 mg/kg, route oral. The class given is ADME, organism-based. Summed up:
(§1)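 hB1 knock-in mice with CFA paw inflammation, dosed po at 6, 20 or 60 mg/kg in 0.5% methylcellulose with 10 mg/mL malic acid, pH 4. Plasma collected 60 min after dosing, following behavioural testing.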

For data set [2], the system named is Mus musculus. Briefly: Effect on complete Freund's adjuvant-induced hypersensitivity in mouse at 6 mg/kg, po. The class given is functional, organism-based. Also noted: dose 6 mg/kg. Summed up:
(§2)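 Humanized B1 knock-in mice and wild-type mice, 8-13 weeks old. Injected intraplantar with 30 µL of 50% CFA; 24 h later tested for von Frey tactile threshold (Dixon up-down). Then dosed po at 6, 20 or 60 mg/kg or vehicle (0.5% methylcellulose with 10 mg/mL malic acid, pH 4, 10 mL/kg). Paw withdrawal threshold read at 60 min. Two-way repeated-measures ANOVA with Tukey test.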

Data set [3] in a line: Ratio of drug level in brain against plasma in African green monkey at 2 mg/kg, iv. To be noted: read-out: BPR.
Data set [4] relates to Liver microsomes. Briefly: Stability in rat liver microsomes. Format: ADME, Microsome.
The test system of data set [5] is Rhesus monkey. The data set can be described thus: Antidepressor effect in iv dosed rhesus monkey measured as blockade of DAK-induced blood pressure response. The class given is functional, Macaca mulatta. Summed up:
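Conscious rhesus monkeys primed with LPS 20 µg/kg iv and given 2 h equilibration. Baseline depressor response to des-Arg10-kallidin 0.3 µg/kg iv measured twice. Antagonist given as rising iv bolus doses of 3, 10, 30 and 100 µg/kg, each 5 min before a DAK challenge, with the fall in mean arterial pressure recorded. Plasma sampled 2 min after each dose. Crossover against vehicle, n = 3.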

For data set [6], the target named is T1, B1 bradykinin receptor. Briefly: Plasma concentration in hB1 knock-in-mouse at 6 mg/kg, po after 1 hr. More on the design: dose 6 mg/kg, route oral. Format: ADME, organism-based. In outline:
as §1

Data set [7] can be described thus: Half life in Sprague-Dawley rat at 10 mg/kg, po and 2 mg/kg, iv. The class given is ADME, organism-based. To be noted: in vivo. Summed up: (§3)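 Sprague-Dawley rats, n = 3, dosed orally at 10 mg/kg and iv at 2 mg/kg. F% from oral versus iv exposure; half-life in hours, clearance in mL/min/kg.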
A short description of data set [8]: Stability in dog liver microsomes. The class given is ADME, Canis lupus familiaris, Microsome.
Data set [9] in a line: Oral bioavailability in Mongrel dog at 3 mg/kg, po and 1 mg/kg, iv. The class given is ADME, organism-based, Canis lupus familiaris. To be noted: in vivo. Summed up: (§4)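 Mongrel dogs, n = 2, dosed orally at 3 mg/kg and iv at 1 mg/kg. F%, half-life in hours, clearance in mL/min/kg.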
The nature of data set [10]: Oral bioavailability in rhesus monkey at 3 mg/kg, po and 1 mg/kg, iv. Format: ADME, organism-based, Macaca mulatta. To be noted: in vivo. Summed up: (§5)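 Rhesus monkeys, n = 2, dosed orally at 3 mg/kg and iv at 1 mg/kg. F%, half-life in hours, clearance in mL/min/kg.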
Data set [11] concerns Mus musculus. Briefly: Effect on complete Freund's adjuvant-induced hypersensitivity in mouse at 60 mg/kg, po. The class given is functional, organism-based. Also noted: dose 60 mg/kg. In outline:
as §2

Data set [12] in a line: Clearance in rhesus monkey at 3 mg/kg, po and 1 mg/kg, iv. The class given is ADME, organism-based, Macaca mulatta. To be noted: in vivo. In outline:
as §5

Data set [13] can be described thus: Half life in Mongrel dog at 3 mg/kg, po and 1 mg/kg, iv. Format: ADME, organism-based, Canis lupus familiaris. As to conditions: in vivo. In outline:
as §4

The nature of data set [14]: Stability in rat hepatocytes. Format: ADME, cell-based, Hepatocyte.
Data set [15] is described as follows: Stability in human hepatocytes. Format: ADME, cell-based, Hepatocyte.
In data set [16] the test system is Liver microsomes. Briefly: Stability in human liver microsomes. The class given is ADME, Microsome. For orientation: Microsomes from liver hold many membrane-bound enzymes, among them those of drug oxidation.
The nature of data set [17]: Clearance in Mongrel dog at 3 mg/kg, po and 1 mg/kg, iv. The class given is ADME, organism-based, Canis lupus familiaris. As to conditions: in vivo. Summed up: as §4
Data set [18] can be described thus: Clearance in Sprague-Dawley rat at 10 mg/kg, po and 2 mg/kg, iv. The class given is ADME, organism-based. To be noted: in vivo. In outline:
as §3

Data set [19] is described as follows: Half life in rhesus monkey at 3 mg/kg, po and 1 mg/kg, iv. Format: ADME, organism-based, Macaca mulatta. As to conditions: in vivo. In outline:
as §5

For data set [20], the system named is Mus musculus. Briefly: Effect on complete Freund's adjuvant-induced hypersensitivity in mouse at 20 mg/kg, po. Format: functional, organism-based. Also noted: dose 20 mg/kg. In outline:
as §2

Data set [21] in a line: Oral bioavailability in Sprague-Dawley rat at 10 mg/kg, po and 2 mg/kg, iv. Format: ADME, organism-based. To be noted: in vivo. Summed up:
as §3

The target in data set [22] is T1, B1 bradykinin receptor. Briefly: Plasma concentration in hB1 knock-in-mouse at 20 mg/kg, po after 1 hr. The class given is ADME, organism-based. Also noted: dose 20 mg/kg, route oral. In outline: as §1
In data set [23] the target is T2, B1 bradykinin receptor (Homo sapiens) (UniProt P46663).
T2 sequence (whole entry): T1 sequence (P46663 whole entry)
The data set can be described thus: Reversal of complete Freund's adjuvant-induced hyperalgesia in orally dosed hB1 knock-in-mouse. The class given is functional, organism-based. Summed up: as §2

Data set [24] in a line: Stability in monkey hepatocytes. Format: ADME, cell-based, Macaca mulatta, Hepatocyte. To be noted: rhesus monkey.
Data set [25] in a line: Stability in monkey liver microsomes. The class given is ADME, Macaca mulatta, Microsome. To be noted: rhesus monkey.
Data set [26] addresses T1, B1 bradykinin receptor. Briefly: Displacement of [3H]des-Arg10 Leu9 kallidin from human bradykinin B1 receptor expressed in CHO cells. The class given is cell-based. Summed up: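 Membranes from CHO cells stably expressing human B1, used at 0.2 mg/mL protein in pH 7.4 HEPES/NaCl/KCl buffer with 100 nM enalaprilat, 140 µg/mL bacitracin and 0.1% BSA. Radioligand 0.2 nM [3H]des-arg10 leu9 kallidin, 2% DMSO final, incubated 60 min at 22 °C, then filtered and counted. Nonspecific binding defined with 1 µM des-arg10 kallidin. Ki values, at least two experiments averaged.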
(Displacement assays read how much labelled ligand stays bound in the presence of the test substance.)

Data set [27] concerns LLC-PK1. The data set can be described thus: (§6) Apparent permeability in LLC-PK1 cells expressing human MDR1. As to conditions: pig, llc-pk1. Format: ADME, cell-based, Sus scrofa. Summed up:
(§7)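 LLC-PK1 cells expressing human MDR1, grown in M199 with 10% FBS on 96-well filters and used on day 4. Equilibrated 30 min in HBSS with 1 mM HEPES, then test compound at 5 µM. 1 µM verapamil served as P-gp substrate control. Transport in both directions measured in triplicate by LC/MS/MS or scintillation.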

In data set [28] the test system is human MDR1 (P-gp). The description is as §6. Format: ADME, cell-based, Sus scrofa. As to conditions: pig, LLC-PK1. In outline: as §7
For data set [29], the system named is LLC-PK1. The data set can be described thus: Ratio of transport from basolateral to apical over apical to basolateral in LLC-PK1 cells expressing human MDR1. Format: ADME, cell-based, Sus scrofa. To be noted: pig. In outline:
as §7

As a reminder, the half-life is how long it takes for the measured level to halve. The bioavailability is dose-corrected exposure relative to a reference, in per cent. What is called ED50 is the midpoint of the dose-response relation. With `COC(=O)c1c(Cl)cccc1-c1ccc([C@@H](C)NC(=O)C2(NC(=O)C(F)(F)F)CC2)c(F)c1` [MK0686], the concentration at 1 h in [1] turned out to be 5 µM; in data set [6], 1 µM; in data set [22], 3.5 µM. Also, the result in data set [2], in data set [11] and in data set [20] was inactive. For the same compound, the Kp in data set [3] stood at 0.4. In addition, the Stability entry in data set [4], in [8], in data set [14], in data set [15], in [16] and in data set [24] was “Stable” in each case. Besides, the Stability result in data set [25] is “Stable”. The compound also registered an AD90 in data set [5] of 0.047 mg/kg. Moreover, the half-life in [7] is 0.4 h; in [13] it was 1.8 h; in [19], 1.7 h. In addition, the figures for the bioavailability in [9], in data set [10] and in [21] were 33%, 31% and 34%, respectively. Besides, the clearance worked out at 13 mL/min/kg in data set [12], 9 mL/min/kg in [17] and 40 mL/min/kg in data set [18]. Moreover, the ED50 in data set [23] is 9.76 mg/kg.
What is called pKi is the negative decadic logarithm of the Ki, by convention in mol/L. In general, Papp refers to a coefficient for how fast a substance crosses the barrier. In the case of `COC(=O)c1c(F)cccc1-c1ccc([C@@H](C)NC(=O)C2(NC(=O)C(F)(F)C(F)(F)F)CC2)c(F)c1`, the pKi in data set [26] is 8.80 and 9.17. For the same compound, the Papp in data set [27] worked out at 28 ×10⁻⁶ cm/s; in [28], 31 ×10⁻⁶ cm/s. In data set [7], this compound showed a half-life of 0.34 h. For the same compound, the Ratio in [29] was 1.4 and 3.7. In data set [18], the clearance was determined as 27 mL/min/kg. In data set [21], this compound yielded a bioavailability of 44%.
